Published values pooled from the literature.
Lines come from different studies, so protocols differ.
Target: Dual specificity tyrosine-phosphorylation-regulated kinase 1B (DYRK1B, Homo sapiens, UniProt Q9Y463)
Read-out: enzyme activity
Mode: inhibitor

Compound	method	concentration	remaining activity [%]
COc1cc(Cl)c(C(=O)N[C@@H](CN[C@H]2CC[C@@H](N)CC2)Cc2ccc(C#N)cc2)cc1-c1ccc(CN[C@H](C)c2ccc(C)cc2)o1	–	1 µM	101
Cc1cnc(NC2CCOCC2)nc1-n1cnc(C(=O)NC(CN)c2cc(F)cc(Cl)c2)c1 (centres unmarked)	radiometric	1 µM	80
O=C(Nc1cnn(-c2csc(C(=O)NC3COC3)c2)c1)Nc1ccccc1Cl	–	5 µM	87
O=C(O)c1ccc2c(c1)nc(NCCc1ccccc1)c1ccncc12	radiometric	1 µM	114
O=C(Nc1cnn(-c2csc(C(=O)NC3COC3)c2)c1)Nc1c(F)cccc1Cl	–	5 µM	82.8
O=C(O)c1ccc2c(c1)nc(Nc1ccc(Cl)cc1)c1ccncc12	radiometric	1 µM	65
Nc1ncnc2occ(-c3ccc(NC(=O)Nc4cc(C(F)(F)F)ccc4F)cc3)c12	–	20 µM	80
CC(C)(O)[C@H]1CC[C@H](Nc2ccc3ncc(-c4cccc(C(F)(F)F)c4)n3n2)CC1	–	1 µM	15.3
